Measured values gathered from unrelated publications.
Protocols differ between the studies behind these lines.

Compound	test system	setting	half-life [h]
Cc1cc(-c2ccnc3[nH]cc(F)c23)cc(F)c1[C@@]1(O)[C@H](C)CN(C2CCS(=O)(=O)CC2)C[C@@H]1C	male CD-1 mouse, plasma	intravenous, 1 mg/kg	2.6
Cc1ccc(N(c2ccc(NC(=O)CN(C)c3ccccc3N3CCCC3=O)cc2)C(C)C)cc1	male CD-1 mouse, plasma	oral, 20 mg/kg	1.48
Cc1[nH]c(C)c(S(=O)(=O)Nc2ccc(C(F)(F)F)c(Cl)c2)c1C(=O)N1CCC(F)(F)C1	male CD-1 mouse, plasma	intraperitoneal, 40 mg/kg	3.97
NCc1ccc(-c2nn(Cc3ccccc3)c3ccccc23)o1	male CD-1 mouse, plasma	intraperitoneal, 30 mg/kg	2.33
COC1=CC(c2ccc[nH]2)=N/C1=C\c1cc(Cc2ccc(OC(F)(F)F)cc2)c(C)[nH]1.Cl	male CD-1 mouse, plasma	oral, 40 mg/kg, single dose	51.9
Cc1ncsc1-c1ccc([C@H](C)NC(=O)[C@@H]2C[C@@H](O)CN2C(=O)[C@@H](NC(=O)CCCCCCCCC(=O)N2CCC(n3cc(-c4ccc5c(c4)CCN5C(=O)Cc4cccc(OC(F)(F)F)c4)c4c(N)ncnc43)CC2)C(C)(C)C)cc1	male C57BL/6 mouse, plasma	intravenous, 1 mg/kg	3.1
NCc1ccc(-c2nn(Cc3ccncc3)c3ccccc23)o1	male CD-1 mouse, plasma	intraperitoneal, 30 mg/kg	5.69
Cc1ncsc1-c1ccc([C@H](C)NC(=O)[C@@H]2C[C@@H](O)CN2C(=O)[C@@H](NC(=O)CCCCCCCCCCC(=O)NCCCn2cc(-c3ccc4c(c3)CCN4C(=O)Cc3cccc(OC(F)(F)F)c3)c3c(N)ncnc32)C(C)(C)C)cc1	mouse, plasma	intravenous, 1 mg/kg	3.3
Cc1cc(-c2ccnc3[nH]cc(F)c23)cc(F)c1[C@@]1(O)[C@H](C)CN(C(=O)CN)C[C@@H]1C	male CD-1 mouse, plasma	intravenous, 1 mg/kg	9
CN(C)C(=O)c1cc2cnc(Nc3ccc(-c4ccc5c(=O)cc(N6CCOCC6)oc5c4)cc3)nc2n1C1CCCC1	BALB/c mouse, plasma	oral, 20 mg/kg	3.3
COc1cccc2c(N3CCC(CCP(=O)(O)O)CC3)ncnc12	female BALB/c mouse, serum	subcutaneous, 50 mg/kg, tumour-bearing	1.7
Cc1ccc(OCC(=O)N[C@@H](Cc2c[nH]c3ccccc23)C(=O)OC(C)C)cc1	male Sprague-Dawley mouse, plasma	intravenous, 10 mg/kg	2.2
Cc1ccc(C(C)C)cc1Oc1nccc(-c2c(-c3ccc(C(F)(F)F)cc3)ncn2C2CCN(CCO)CC2)n1	male C57BL/6 mouse, liver	intraperitoneal, 10 mg/kg	3.1
COC1=CC(c2ccc[nH]2)=N/C1=C\c1[nH]c(Cc2ccc(OC(F)(F)F)cc2)cc1Cc1ccc(OC(F)(F)F)cc1	male CD-1 mouse, plasma	oral, 40 mg/kg, single dose	9.71
OCc1ccc(-c2nn(Cc3ccccc3)c3ccccc23)o1	male CD-1 mouse, plasma	oral, 10 mg/kg	1.86
COc1cc(C2C3=C(COC3=O)N(CCO)c3cc4c(cc32)CCC4)cc(OC)c1OC (centres unmarked)	female C57BL/6 mouse, plasma	intraperitoneal, 50 mg/kg	5.2
COCC(=O)N1CCc2[nH]c3c(Cl)c(Cl)ccc3c2[C@@H]1C	C57BL/6 mouse, blood	intravenous, 1 mg/kg	0.653
CSC1O[C@@H]([C@H](NC(=O)[C@H]2NC[C@@H]3C[C@H](CC(C)C)CCO[C@H]32)[C@H](C)Cl)C(O)[C@@H](O)[C@H]1O (some centres unmarked)	mouse, plasma	intravenous, 3 mg/kg, single dose	2.05
Cl.Fc1ccc(Oc2ccc(Nc3ccc4ncc(OCC5CCNCC5)nc4c3)cc2)cc1	SCID mouse, plasma	intraperitoneal, 50 mg/kg	> 40
COc1ccc(C[C@H](NC(=O)[C@H](C)NC(=O)CN2CCOCC2)C(=O)N[C@@H](Cc2ccccc2)C(=O)C2(C)CO2)cc1 (stereo in doubt)	mouse, plasma	intravenous, 20 mg/kg, single dose	7.9
CCOC(=O)c1c(NC(=O)CNC(C)C)sc2c1CCCCC2	male mouse, plasma	intraperitoneal, 5 mg/kg, single dose	1.47
Cc1ncsc1-c1ccc([C@H](CC(=O)N2CCN(c3ccc(C#Cc4ccc(C(=O)N5CCC(n6cc(-c7ccc8c(c7)CCN8C(=O)Cc7cccc(OC(F)(F)F)c7)c7c(N)ncnc76)CC5)cc4)cn3)CC2)NC(=O)[C@@H]2C[C@@H](O)CN2C(=O)[C@@H](NC(=O)C2(F)CC2)C(C)(C)C)cc1	male C57BL/6 mouse, plasma	intravenous, 1 mg/kg	7.3
O=C1CCC(N2Cc3cc(C4CCN(Cc5ccccc5)CC4)ccc3C2=O)C(=O)N1 (centres unmarked)	male CD-1 mouse, plasma	oral, 3 mg/kg	1.28
